Experimental data from ChEMBL document CHEMBL1153706, “Synthesis of 9-anilinoacridine triazines as new class of hybrid antimalarial agents” (Bioorg Med Chem Lett, 2009).

How the values were obtained:
[1] = Selectivity index, ratio of IC50 for african green monkey (Cercopithecus aethiops) Vero cells to IC50 for chloroquine-sensitive Plasmodium falciparum 3D7; assay type: toxicity, cell-based; settings: read-out: Ratio IC50
Procedure, shortened: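 Ratio of the Vero IC50 to the 3D7 IC50. Vero monkey kidney […] cells at 1 × 10⁴ cells/well exposed to varying compound concentrations for 72 h, MTT read-out, IC50 from non-linear regression. The 3D7 IC50 comes from a 72 h SYBR Green I fluorescence assay using twofold serial dilutions from 500 ng/ml.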

Plasmodium falciparum = experiment: Antimalarial activity against chloroquine-sensitive Plasmodium falciparum 3D7 after 72 hrs; assay type: functional, organism-based; settings: 3D7, 72 h
Procedure, shortened: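 P. falciparum 3D7 cultured with 0.5% parasitaemia in a 2.5% cell suspension. Compounds are made up as 5 mg/ml DMSO stocks. Twofold serial dilutions (seven concentrations) start at 500 ng/ml, or 25 ng/ml for chloroquine, in duplicate wells. Incubated 72 h, then lysis buffer with SYBR Green I, 1 h at room temperature, fluorescence read. IC50 from non-linear regression dose–response curves.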

Plasmodium yoelii = experiment: Antimalarial activity against chloroquine-resistant Plasmodium yoelii N67 infected in Swiss mice (Mus musculus) assessed as suppression of parasitaemia at 100 mg/kg, peroral for 4 days; assay type: functional; settings: N67, 96 h, route oral
Procedure, shortened: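 Swiss mice (22 2 g), groups of five, inoculated with 1 × 10⁶ parasitized RBC on day 0; dosed once daily days 0–3, orally, 0.1 ml aqueous suspension with a few drops of Tween 80. Parasitaemia read from thin blood smears between days 4 and 6; group mean used for percent suppression versus untreated controls; CQ-treated mice as reference.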

| Structure (SMILES) | selectivity ratio [1] | IC50 (Plasmodium falciparum) [nM] | inhibition in vivo at 100 mg/kg (Plasmodium yoelii) [%] |
| --- | --- | --- | --- |
| COc1ccc2nc3cc(Cl)ccc3c(Nc3ccc(Nc4nc(Nc5ccccc5)nc(N5CCN(C)CC5)n4)cc3)c2c1 | 146 | 22.1 | – |
| CCN1CCN(c2nc(Nc3ccccc3)nc(Nc3ccc(Nc4c5ccc(Cl)cc5nc5ccc(OC)cc45)cc3)n2)CC1 | 164 | 19.2 | – |
| COc1ccc2nc3cc(Cl)ccc3c(Nc3ccc(Nc4nc(NCCN5CCOCC5)nc(Nc5ccccc5)n4)cc3)c2c1 | 2900 | 6.97 | 96.6 |
| COc1ccc2nc3cc(Cl)ccc3c(Nc3ccc(Nc4nc(NCCCN5CCOCC5)nc(Nc5ccccc5)n4)cc3)c2c1 | 61.4 | 15.1 | – |
| COc1ccc2nc3cc(Cl)ccc3c(Nc3ccc(Nc4nc(NCCN(C)C)nc(Nc5ccccc5)n4)cc3)c2c1 | 160 | 7.95 | 49 |
| CCN(CC)CCNc1nc(Nc2ccccc2)nc(Nc2ccc(Nc3c4ccc(Cl)cc4nc4ccc(OC)cc34)cc2)n1 | 137 | 21.8 | – |
| COc1ccc2nc3cc(Cl)ccc3c(Nc3ccc(Nc4nc(NCCCN(C)C)nc(Nc5ccccc5)n4)cc3)c2c1 | 295 | 4.21 | 95.7 |
| CCCCNc1nc(Nc2ccccc2)nc(Nc2ccc(Nc3c4ccc(Cl)cc4nc4ccc(OC)cc34)cc2)n1 | 138 | 289 | – |
| COc1ccc2nc3cc(Cl)ccc3c(Nc3ccc(Nc4nc(Nc5ccccc5)nc(NC5CCCC5)n4)cc3)c2c1 | 5010 | 17.5 | – |
| COc1ccc2nc3cc(Cl)ccc3c(Nc3ccc(Nc4nc(NCCO)nc(Nc5ccccc5)n4)cc3)c2c1 | 755 | 9.46 | 58.5 |
| COc1ccc2nc3cc(Cl)ccc3c(Nc3ccc(Nc4nc(NCCCO)nc(Nc5ccccc5)n4)cc3)c2c1 | 17.4 | 365 | – |
| COc1ccc2nc3cc(Cl)ccc3c(Nc3ccc(Nc4nc(Nc5ccc(F)cc5)nc(N5CCN(C)CC5)n4)cc3)c2c1 | 210 | 49.4 | – |
| CCN1CCN(c2nc(Nc3ccc(F)cc3)nc(Nc3ccc(Nc4c5ccc(Cl)cc5nc5ccc(OC)cc45)cc3)n2)CC1 | 193 | 65.6 | – |
| COc1ccc2nc3cc(Cl)ccc3c(Nc3ccc(Nc4nc(NCCN(C)C)nc(Nc5ccc(F)cc5)n4)cc3)c2c1 | 28.1 | 40.1 | – |
| CCN(CC)CCNc1nc(Nc2ccc(F)cc2)nc(Nc2ccc(Nc3c4ccc(Cl)cc4nc4ccc(OC)cc34)cc2)n1 | 155 | 27.9 | 95.4 |
| COc1ccc2nc3cc(Cl)ccc3c(Nc3ccc(Nc4nc(NCCCN(C)C)nc(Nc5ccc(F)cc5)n4)cc3)c2c1 | 99.8 | 35.2 | – |
| COc1ccc2nc3cc(Cl)ccc3c(Nc3ccc(Nc4nc(NCCN5CCOCC5)nc(Nc5ccc(F)cc5)n4)cc3)c2c1 | 3090 | 20.1 | 98.7 |
| COc1ccc2nc3cc(Cl)ccc3c(Nc3ccc(Nc4nc(NCCCN5CCOCC5)nc(Nc5ccc(F)cc5)n4)cc3)c2c1 | 1560 | 45.1 | – |
| CNc1nc(Nc2ccc(F)cc2)nc(Nc2ccc(Nc3c4ccc(Cl)cc4nc4ccc(OC)cc34)cc2)n1 | 336 | 116 | – |
| COc1ccc2nc3cc(Cl)ccc3c(Nc3ccc(Nc4nc(NN)nc(Nc5ccccc5)n4)cc3)c2c1 | 31.4 | 4.27 | – |
| COc1ccc2nc3cc(Cl)ccc3c(Nc3ccc(Nc4nc(N)nc(Nc5ccc(F)cc5)n4)cc3)c2c1 | 37.1 | 119 | – |
| COc1ccc2nc3cc(Cl)ccc3c(Nc3ccc(Nc4nc(N)nc(Nc5ccccc5)n4)cc3)c2c1 | 448 | 68.4 | – |
| CCN(CC)CCCC(C)Nc1ccnc2cc(Cl)ccc12 (stereo unspecified) [CHLOROQUINE] | – | – | 99.9 |
